Assay results taken from ChEMBL document CHEMBL3868627, “Radical scavenging and antibacterial activity of caffemides against gram positive, gram negative and clinical drug resistance bacteria” (Bioorg Med Chem Lett, 2016).

How the values were obtained:
Type in all cases: functional
Pseudomonas aeruginosa [1] = assay: Bactericidal activity against Pseudomonas aeruginosa PAO1 ATCC 15692 at 50 ug/ml measured after 1 hr by serial dilution method relative to control
Pseudomonas aeruginosa [2] = assay: Bactericidal activity against Pseudomonas aeruginosa PAO1 ATCC 15692 at 50 ug/ml measured after 3 hrs by serial dilution method relative to control
Staphylococcus aureus [3] = assay: Bactericidal activity against Staphylococcus aureus ATCC 25923 at 100 ug/ml measured after 6 hrs by serial dilution method relative to control
Staphylococcus aureus [4] = assay: Bactericidal activity against Staphylococcus aureus ATCC 25923 at 100 ug/ml measured after 24 hrs by serial dilution method relative to control
[5] = system: Mycolicibacterium smegmatis; assay: Antibacterial activity against Mycobacterium smegmatis MC2 155 ATCC 700084 assessed as colony forming units at 10 ug/ml measured after 6 hrs by serial dilution method (reference value: 70 +/- 1.73 10^3CFU)
Summary of the method: (§1)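 Bacteria were exposed to test compound over a range of µg/ml concentrations. Viable bacteria were counted by colony forming unit (CFU) assay at set time points (6 h and 24 h for M. smegmatis and S. aureus strains), and untreated bacteria served as the control. Percentage of population killed was calculated relative to the untreated control. Values are means ± S.D of three independent trials.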

Pseudomonas aeruginosa [6] = assay: Antibacterial activity against Pseudomonas aeruginosa PAO1 ATCC 15692 assessed as colony forming units at 1 ug/ml measured after 3 hr by serial dilution method (reference value: 141.66 +/- 7.5 10^8CFU)
Staphylococcus aureus [7] = assay: Antibacterial activity against Staphylococcus aureus ATCC 25923 assessed as colony forming units at 500 ug/ml measured after 24 hrs by serial dilution method (reference value: 77.66 +/- 5.13 10^6CFU)
Staphylococcus aureus [8] = assay: Antibacterial activity against methicillin-resistant Staphylococcus aureus ATCC 43300 assessed as colony forming units at 100 ug/ml measured after 6 hrs by serial dilution method (reference value: 64.33 +/- 3.51 10^6CFU); summary of the method: as §1
Staphylococcus aureus [9] = assay: Antibacterial activity against methicillin-resistant Staphylococcus aureus ATCC 43300 assessed as colony forming units at 50 ug/ml measured after 24 hrs by serial dilution method (reference value: 74 +/- 2 10^6CFU); summary of the method: as §1
Pseudomonas aeruginosa [10] = assay: Bactericidal activity against Pseudomonas aeruginosa PAO1 ATCC 15692 at 10 to 50 ug/ml measured after 1 hrs by serial dilution method relative to control
Pseudomonas aeruginosa [11] = assay: Bactericidal activity against Pseudomonas aeruginosa PAO1 ATCC 15692 at 50 to 100 ug/ml measured after 3 hrs by serial dilution method relative to control
Staphylococcus aureus [12] = assay: Bactericidal activity against Staphylococcus aureus ATCC 25923 at 1 to 10 ug/ml measured after 6 hrs by serial dilution method relative to control
Staphylococcus aureus [13] = assay: Bactericidal activity against Staphylococcus aureus ATCC 25923 at 200 ug/ml measured after 6 hrs by serial dilution method relative to control
Staphylococcus aureus [14] = assay: Antibacterial activity against methicillin-resistant Staphylococcus aureus ATCC 43300 assessed as colony forming units at 200 ug/ml measured after 6 hrs by serial dilution method (reference value: 64.33 +/- 3.51 10^6CFU); summary of the method: as §1

| Structure (SMILES) | Activity (Pseudomonas aeruginosa [1]) [%] | Activity (Pseudomonas aeruginosa [2]) [%] | Activity (Staphylococcus aureus [3]) [%] | Activity (Staphylococcus aureus [4]) [%] | Activity [5] [×10³ CFU] | Activity (Pseudomonas aeruginosa [6]) [×10⁸ CFU] | Activity (Staphylococcus aureus [7]) [×10⁶ CFU] | Activity (Staphylococcus aureus [8]) [×10⁶ CFU] | Activity (Staphylococcus aureus [9]) [×10⁶ CFU] | Activity (Pseudomonas aeruginosa [10]) [%] | Activity (Pseudomonas aeruginosa [11]) [%] | Activity (Staphylococcus aureus [12]) [%] | Activity (Staphylococcus aureus [13]) [%] | Activity (Staphylococcus aureus [14]) [×10⁶ CFU] |
| --- | --- | --- | --- | --- | --- | --- | --- | --- | --- | --- | --- | --- | --- | --- |
| O=C(/C=C/c1ccc(O)c(O)c1)Nc1ccccc1Nc1ccccc1 | 58.9 | 62.1 | 92.3 | 84.9 | 38.33 | 115.33 | 0 | 24.33 | 28.66 | – | – | – | – | – |
| Cc1ccc(O)c(NC(=O)/C=C/c2ccc(O)c(O)c2)c1 | – | – | – | – | 42.66 | 126 | 0 | 20.33 | 26 | 50 | 50 | 60.9 | 93.8 | 6.66 |
